Data from ChEMBL document CHEMBL4823317, “Synthesis, in vitro cytotoxicity and biological evaluation of twenty novel 1,3-benzenedisulfonyl piperazines as antiplatelet agents” (Bioorg Med Chem, 2021).

Columns and labels:
Blood [1] = assay: Anti-platelet aggregation activity in rabbit venous blood assessed as inhibition of arachidonic acid-induced aggregation at 1.3 uM pre-treated for 2 mins followed by ADP addition by Born turbidimetric method relative to control; format: functional; details: Oryctolagus cuniculus
Summary of the method: (§1)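 Platelet-rich plasma from male rabbit (2–3 kg) ear-vein blood, citrate anticoagulated (3.8%, 9:1), spun 1000 rpm 10 min at room temperature; platelet-poor plasma (3000 rpm 10 min) as blank. Compound at 1.3 µM, from DMSO solution (DMSO 0.5% v/v vehicle control), preincubated 2 min in PRP before inducer. Inhibition% = (1 − D/S) × 100, where S is aggregation with solvent.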

Blood [2] = assay: Anti-platelet aggregation activity in rabbit venous blood assessed as inhibition of collagen-induced aggregation at 1.3 uM pre-treated for 2 mins followed by ADP addition by Born turbidimetric method relative to control; format: functional; details: Oryctolagus cuniculus; summary of the method: as §1
Blood [3] = assay: Anti-platelet aggregation activity in rabbit venous blood assessed as inhibition of ADP-induced aggregation at 1.3 uM pre-treated for 2 mins followed by ADP addition by Born turbidimetric method relative to control; format: functional; details: Oryctolagus cuniculus; summary of the method: as §1
[4] = Cytotoxicity against mouse L929 cells assessed as cell survival at 10 uM incubated for 48 hrs by CCK-8 assay relative to control; format: cell-based; details: read-out: Activity
Summary of the method: (§2)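 L929 mouse fibroblasts seeded at 10,000 cells/well in RPMI-1640 and allowed to attach 24 h at 37 °C. Compounds then added at 10 and 100 µM for 48 h at 37 °C. Medium replaced with fresh medium, CCK-8 added, 30 min further incubation, absorbance read at 450 nm. Viability = Abs(test)/Abs(control) × 100%.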

[5] = Cytotoxicity against mouse L929 cells assessed as cell survival at 100 uM incubated for 48 hrs by CCK-8 assay relative to control; format: cell-based; details: read-out: Activity; summary of the method: as §2
Blood [6] = assay: Anti-platelet aggregation activity in rabbit venous blood assessed as inhibition of ADP-induced aggregation pre-treated for 2 mins followed by ADP addition by Born turbidimetric method; format: functional, tissue-based; details: Oryctolagus cuniculus
Summary of the method: (§3)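 Rabbit PRP Born turbidimetry with the same 2 min compound preincubation. ADP or arachidonic acid as inducer. Compounds tested at 1.3, 0.65 and 0.325 µM. Inhibition% = (1 − D/S) × 100 versus the solvent control, and IC50 calculated from these inhibition rates.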

Blood [7] = assay: Anti-platelet aggregation activity in rabbit venous blood assessed as inhibition of arachidonic acid-induced aggregation pre-treated for 2 mins followed by ADP addition by Born turbidimetric method; format: functional, tissue-based; details: Oryctolagus cuniculus; summary of the method: as §3

SMILES	IC50 (Blood [6]) [nM]	IC50 (Blood [7]) [nM]	inhibition at 1.3 µM (Blood [1]) [%]	inhibition at 1.3 µM (Blood [2]) [%]	inhibition at 1.3 µM (Blood [3]) [%]	viability at 48 h, 10 µM [4] [%]	viability at 48 h, 100 µM [5] [%]
CCN1CCN(S(=O)(=O)c2ccc(OC)c(S(=O)(=O)N3CCN(CC)CC3)c2)CC1			22.4	42.6	24.3		
CCOc1ccc(S(=O)(=O)N2CCN(CC)CC2)cc1S(=O)(=O)N1CCN(CC)CC1			29.9	41.7	28.8		
COc1ccc(S(=O)(=O)N2CCN(C(C)C)CC2)cc1S(=O)(=O)N1CCN(C(C)C)CC1			27.1	49.4	28.4		
CCOc1ccc(S(=O)(=O)N2CCN(Cc3ccccc3)CC2)cc1S(=O)(=O)N1CCN(Cc2ccccc2)CC1			20.1	49.8	24	55.6	22.2
COc1ccccc1N1CCN(S(=O)(=O)c2ccc(OC)c(S(=O)(=O)N3CCN(c4ccccc4OC)CC3)c2)CC1			28.1	27.6	28.7		
CCOc1ccc(S(=O)(=O)N2CCN(c3ccccc3F)CC2)cc1S(=O)(=O)N1CCN(c2ccccc2F)CC1			25.8	50.3	21	70.4	3.7
COc1ccc(S(=O)(=O)N2CCN(c3ccccc3F)CC2)cc1S(=O)(=O)N1CCN(c2ccccc2F)CC1		480	40.6	28.8	28	77.8	66.7
CCOc1ccc(S(=O)(=O)N2CCN(c3ccccc3OC)CC2)cc1S(=O)(=O)N1CCN(c2ccccc2OC)CC1			23.1	25.2	25.5		
CCOc1ccc(S(=O)(=O)N2CCN(C)CC2)cc1S(=O)(=O)N1CCN(C)CC1			18.1	29.5	24.5		
COc1ccc(S(=O)(=O)N2CCN(c3ccccc3)CC2)cc1S(=O)(=O)N1CCN(c2ccccc2)CC1			15.7	20.4	27.9		
CC(=O)Oc1ccccc1C(=O)O [ASPIRIN]	440	430	38.5	49.1	46.3		
COc1ccc(C(=O)NCc2cccnc2)cc1C(=O)NCc1cccnc1 [PICOTAMIDE]	470	340	37.1	49.2	45.5		

Continued, in another order:

IC50 (Blood [6]) [nM]	IC50 (Blood [7]) [nM]	SMILES	inhibition at 1.3 µM (Blood [1]) [%]	inhibition at 1.3 µM (Blood [2]) [%]	inhibition at 1.3 µM (Blood [3]) [%]	viability at 48 h, 10 µM [4] [%]	viability at 48 h, 100 µM [5] [%]
1150	330	COc1ccc(S(=O)(=O)N2CCN(Cc3ccccc3)CC2)cc1S(=O)(=O)N1CCN(Cc2ccccc2)CC1	38.5	22.8	33.2	55.6	22.2
	680	COc1ccc(S(=O)(=O)N2CCN(c3ccc(C)cc3)CC2)cc1S(=O)(=O)N1CCN(c2ccc(C)cc2)CC1	34.1	32.6	30.4		
	710	COc1ccc(S(=O)(=O)N2CCN(c3cccc(C)c3)CC2)cc1S(=O)(=O)N1CCN(c2cccc(C)c2)CC1	33.7	54.2	21.1	85.2	66.7
980		COc1ccc(S(=O)(=O)N2CCN(C)CC2)cc1S(=O)(=O)N1CCN(C)CC1	29.5	52.6	38.2	77.8	33.3
950	360	COc1ccc(S(=O)(=O)N2CCN(c3ccccc3C)CC2)cc1S(=O)(=O)N1CCN(c2ccccc2C)CC1	36.9	32.1	38.9		
910		CCOc1ccc(S(=O)(=O)N2CCN(c3ccccc3)CC2)cc1S(=O)(=O)N1CCN(c2ccccc2)CC1	23.6	26.9	40.1		
720	260	CCOc1ccc(S(=O)(=O)N2CCN(c3ccc(C)cc3)CC2)cc1S(=O)(=O)N1CCN(c2ccc(C)cc2)CC1	43	28.5	43.6	51.8	7.4
	650	CCOc1ccc(S(=O)(=O)N2CCN(c3ccccc3C)CC2)cc1S(=O)(=O)N1CCN(c2ccccc2C)CC1	33.1	41.6	28.9		
800		CCOc1ccc(S(=O)(=O)N2CCN(C(C)C)CC2)cc1S(=O)(=O)N1CCN(C(C)C)CC1	24.9	39	36.4		
450	430	CCOc1ccc(S(=O)(=O)N2CCN(c3cccc(C)c3)CC2)cc1S(=O)(=O)N1CCN(c2cccc(C)c2)CC1	34.8	48.8	50.3	56.6	33.3
